The target in series [1] is T1, Neuronal acetylcholine receptor subunit alpha-7 (Rattus norvegicus, UniProt Q05941). The series can be described thus: (§1) Inhibition of [125I]alpha-bungarotoxin binding to rat nicotinic acetylcholine receptor alpha7.
The target in series [2] is T1, Neuronal acetylcholine receptor subunit alpha-7. The description is as §1. In a few lines:
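Membranes from Wistar rat hippocampus made by sucrose homogenisation and differential centrifugation, then resuspended in 118 mM NaCl, 4.8 mM KCl, 2.5 mM CaCl2, 1.2 mM MgCl2, 20 mM Na-HEPES pH 7.5. Incubated with [125I]-α-bungarotoxin plus compounds, 37 °C, 3 h. Bound label collected by filtration. Nonspecific binding defined with 100 µM (−)-nicotine.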
The source holds these as a separate data set.

Series [3] addresses Neuronal acetylcholine receptor; alpha4/beta2 (Rattus norvegicus, UniProt P09483+P12390). The experiment in a line: Inhibition of [3H]cytisine binding to nicotinic acetylcholine receptor alpha4-beta2 from rat cerebral cortex. In kind it is tissue-based. In a few lines: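 Wistar rat cerebral cortex membranes in 120 mM NaCl, 2.5 mM KCl, 1 mM CaCl2, 1 mM MgCl2, 50 mM Tris-HCl pH 7.4. Incubated with [3H]cytisine plus compounds, 4 °C, 75 min. Filtered and counted by liquid scintillation. Nonspecific binding defined with 100 µM (−)-nicotine.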

A short description of series [4]: Area under plasma concentration time curve 24 hours after peroral dosing of 1.0 mg/kg (AUC) in rats (N=4). Particulars: rat, po. It counts as ADME, organism-based. Also on record: dose 1 mg/kg, route oral. The gist of the method:
(§2)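 Rats (N=4) given a single oral dose; plasma sampled over 24 h. AUC0-24h estimated from the plasma concentration-time curve and Cmax taken as the peak plasma level. Reported as mean ± SD.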

Series [5] in a line: Inhibition of [125I]alpha-bungarotoxin binding to nicotinic acetylcholine receptor […]-delta-gamma from BC3H1 cells. It counts as cell-based, Mus musculus. Particulars: bc3h-1. The gist of the method:
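BC3H1 muscle cells grown in DMEM with 4 mM L-glutamine and 20% FBS. Membranes from confluent cells washed in HEPES-buffered saline, pH 7.5. Incubated with [125I]-α-bungarotoxin plus compounds, 37 °C, 3 h, then filtered. Nonspecific binding defined with […].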

A short description of series [6]: Maximum plasma concentration after peroral dosing of 10.0 mg/kg in rats (N=4). It counts as ADME, organism-based. As to conditions: rat, po. Also on record: dose 10 mg/kg, route oral. In a few lines: as §2
Series [7] is described as follows: Oral bioavailability of compound after peroral dosing of 10.0 mg/kg in rats (N=4). In kind it is ADME, organism-based. As to conditions: rat, in vivo, read-out: BA.
Series [8] can be described thus: Oral bioavailability of compound after peroral dosing of 1.0 mg/kg in rats (N=4). It counts as ADME, organism-based. As to conditions: rat, in vivo, read-out: BA.
The nature of series [9]: Maximum plasma concentration after peroral dosing of 1.0 mg/kg in rats (N=4). In kind it is ADME, organism-based. Also on record: dose 1 mg/kg, route oral. Particulars: rat, po. In a few lines: as §2
Series [10] in a line: Area under plasma concentration time curve 24 hours after peroral dosing of 10.0 mg/kg (AUC) in rats (N=4). In kind it is ADME, organism-based. Also on record: dose 10 mg/kg, route oral. Particulars: rat, po. The gist of the method: as §2
Series [11] is described as follows: Brain permeability is determined by ratio of concentration of compound in brain to that of in plasma (CB/CP) 2 hrs after oral dosing of 10.0 mg/kg (N=3). Also on record: dose 10 mg/kg, route oral. Particulars: rat, read-out: Permeability. In kind it is ADME, organism-based. In a few lines:
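Rats (N=3) given a single 10 mg/kg oral dose. Brain and plasma concentrations measured 2 h after dosing, and the brain/plasma ratio (CB/CP) calculated. Reported as mean ± SD.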

Series [12] is described as follows: Half-life of plasma concentration after intravenous dosing of 1 mg/kg in rats (N=4). Particulars: rat.
Series [13] in a line: Brain permeability is determined by ratio of concentration of compound in brain to that of in plasma (CB/CP) 1 hr after subcutaneous dosing of 1.0 mg/kg (N=3). It counts as ADME, organism-based. Also on record: dose 1 mg/kg, route subcutaneous. Particulars: rat, sc, read-out: Permeability. In a few lines: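 Rats (N=3) given a single 1 mg/kg sc dose. Brain and plasma concentrations measured 1 h later, and the brain/plasma ratio (CB/CP) calculated. Reported as mean ± SD.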

The structures appear in SMILES notation. Some results are limits rather than exact numbers.

T1 sequence (Q05941 whole entry): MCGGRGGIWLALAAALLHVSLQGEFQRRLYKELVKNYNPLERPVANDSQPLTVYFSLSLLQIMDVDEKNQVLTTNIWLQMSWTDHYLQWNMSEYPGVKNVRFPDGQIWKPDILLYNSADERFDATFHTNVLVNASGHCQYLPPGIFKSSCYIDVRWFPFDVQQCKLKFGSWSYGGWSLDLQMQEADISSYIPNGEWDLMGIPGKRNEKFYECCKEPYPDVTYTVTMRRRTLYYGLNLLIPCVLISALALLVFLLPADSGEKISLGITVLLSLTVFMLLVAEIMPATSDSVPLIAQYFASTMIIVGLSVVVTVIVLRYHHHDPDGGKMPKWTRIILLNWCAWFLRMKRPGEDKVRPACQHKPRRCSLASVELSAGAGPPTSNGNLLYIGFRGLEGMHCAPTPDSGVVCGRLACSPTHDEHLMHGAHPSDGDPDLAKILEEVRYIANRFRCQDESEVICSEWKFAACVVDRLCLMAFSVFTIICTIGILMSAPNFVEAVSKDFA
Neuronal acetylcholine receptor; alpha4/beta2, sequence (P09483 whole entry): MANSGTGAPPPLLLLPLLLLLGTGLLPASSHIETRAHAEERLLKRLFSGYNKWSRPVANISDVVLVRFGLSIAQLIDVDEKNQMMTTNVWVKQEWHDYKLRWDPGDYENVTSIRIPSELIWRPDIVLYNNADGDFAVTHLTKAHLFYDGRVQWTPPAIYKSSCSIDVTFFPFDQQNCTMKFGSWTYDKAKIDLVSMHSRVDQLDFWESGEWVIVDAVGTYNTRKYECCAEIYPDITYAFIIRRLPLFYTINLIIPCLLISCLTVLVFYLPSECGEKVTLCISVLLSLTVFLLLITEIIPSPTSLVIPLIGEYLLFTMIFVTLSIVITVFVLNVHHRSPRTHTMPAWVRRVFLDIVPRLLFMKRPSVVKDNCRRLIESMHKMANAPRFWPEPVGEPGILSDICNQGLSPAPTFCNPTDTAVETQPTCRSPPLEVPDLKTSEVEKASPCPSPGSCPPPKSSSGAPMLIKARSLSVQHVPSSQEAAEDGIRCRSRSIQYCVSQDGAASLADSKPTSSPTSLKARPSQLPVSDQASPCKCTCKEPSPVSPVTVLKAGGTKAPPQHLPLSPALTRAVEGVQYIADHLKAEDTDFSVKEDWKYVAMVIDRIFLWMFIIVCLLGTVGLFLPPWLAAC
Neuronal acetylcholine receptor; alpha4/beta2, sequence (P12390 whole entry): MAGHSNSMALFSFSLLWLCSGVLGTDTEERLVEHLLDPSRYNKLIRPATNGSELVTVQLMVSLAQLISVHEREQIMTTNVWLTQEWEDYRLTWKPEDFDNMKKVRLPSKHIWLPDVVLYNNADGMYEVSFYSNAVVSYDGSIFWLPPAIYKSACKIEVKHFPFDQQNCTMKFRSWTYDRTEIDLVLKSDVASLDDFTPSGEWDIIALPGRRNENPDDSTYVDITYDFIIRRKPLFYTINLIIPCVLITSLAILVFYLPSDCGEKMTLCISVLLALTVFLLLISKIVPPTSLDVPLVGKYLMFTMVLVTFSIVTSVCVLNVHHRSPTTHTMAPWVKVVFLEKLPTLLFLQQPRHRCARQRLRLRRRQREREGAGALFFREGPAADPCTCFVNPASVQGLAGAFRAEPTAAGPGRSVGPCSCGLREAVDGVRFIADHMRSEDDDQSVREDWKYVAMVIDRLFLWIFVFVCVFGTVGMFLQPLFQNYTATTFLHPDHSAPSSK

For the compound `N#Cc1ccc(N2C[C@@]3(CN4CCC3CC4)OC2=O)s1`, the Ki (commonly a dissociation constant, usually derived from enzyme kinetics or from competition with a known ligand) in [1] was found to be 85 nM.

For `Cc1csc(N2C[C@@]3(CN4CCC3CC4)OC2=O)c1`, in series [2], the IC50 (as a rule, the concentration that inhibits the measured activity by half) is greater than 1000 nM.

`CCc1ccc(N2C[C@@]3(CN4CCC3CC4)OC2=O)s1`: the inhibition constant (Ki) in [1] was 21 nM.

As to `Cc1ccc(N2C[C@@]3(CN4CCC3CC4)OC2=O)s1`, the affinity in series [1], expressed as Ki, was 12 nM.

Take `O=C1O[C@]2(CN3CCC2CC3)CN1c1ccc2ccccc2c1`: in series [1], the inhibition constant Ki stood at 31 nM.

For `c1ccc2sc(CO[C@@H]3CN4CCC3CC4)cc2c1`, in [1], the Ki is 13 nM.

For `O=C1O[C@]2(CN3CCC2CC3)CN1c1nc2ccccc2s1`, the Ki in series [1] turned out to be 430 nM.

The compound `CC(=O)c1ccc(N2C[C@@]3(CN4CCC3CC4)OC2=O)s1` had a Ki in series [1] of 190 nM.

Compound `Cc1cc(N2C[C@@]3(CN4CCC3CC4)OC2=O)sc1C` yielded an IC50 in series [2] greater than 1000 nM.

`O=C1O[C@@]2(CN3CCC2CC3)CN1c1cc2ccccc2s1` registered an IC50 in series [2] greater than 1000 nM.

`O=C(CC1CN2CCC1CC2)c1cc2ccccc2s1` (single isomer, unassigned; (+)) had a Ki in series [1] of 65 nM.

The compound `O=C1O[C@@]2(CN3CCC2CC3)CN1c1ccc2ccccc2c1` registered a Ki in series [1] of 205 nM.

On to `CC(C)c1ccc(N2C[C@@]3(CN4CCC3CC4)OC2=O)s1`, for which, in [1], the affinity corresponds to a Ki of 65 nM.

As for `CC(O)c1ccc(N2C[C@@]3(CN4CCC3CC4)OC2=O)s1` (stereo partly specified), the Ki in [1] was found to be 145 nM.

`O=C1O[C@]2(CN3CCC2CC3)CN1c1cc2ccccc2o1`: in series [1], the Ki turned out to be 370 nM.

Consider `O=C1O[C@]2(CN3CCC2CC3)CN1c1ccc(Cl)s1`, for which the Ki in [3] was found to be 1800 nM; in series [1], 9 nM. Further, the AUC (in general, the area under the concentration-time curve, a measure of exposure) at 24 h in series [4] was found to be 224 ng·h/mL; in [10], 4640 ng·h/mL. This compound also had an IC50 in series [5] greater than 10000 nM. Also, the Cmax (in general, the maximum level reached in the sampled fluid or tissue) in series [6] worked out at 997 ng/mL; in series [9], 56 ng/mL. For the same compound, the bioavailability was 108% in series [7] and 52% in [8]. The Kp at 2 h in series [11] came to 59.

Compound `O=C1O[C@]2(CN3CCC2CC3)CN1c1ccccn1` yielded an IC50 in [2] greater than 1000 nM.

In the case of `COc1ccc(/C=C2\CCCN=C2c2cccnc2)c(OC)c1` [GTS-21], the values for the Ki in [3] and in series [1] were 84 nM and 220 nM, respectively. The compound further came in with an IC50 in [5] greater than 10000 nM. In [6], this compound came in with a Cmax of 138 ng/mL. Further, the bioavailability in series [7] was 14%. Besides, the half-life – broadly, the time in which the quantity being followed falls by half – in [12] was 28.2 min. For the same compound, the AUC at 24 h in series [10] was determined as 453 ng·h/mL. Further, the Kp at 2 h in series [11] is less than 0.3.

Regarding `O=C1NC[C@@]2(CN3CCC2CC3)O1`, the Kp at 1 h in series [13] was 0.76. Also, the IC50 in series [5] was greater than 10000 nM. This compound also had a Cmax in series [6] of 1580 ng/mL. The bioavailability in [7] was determined as 103%. Besides, in series [10], the area under the curve (AUC) at 24 h is 5390 ng·h/mL.

In turn, `O=C1O[C@]2(CN3CCC2CC3)CN1c1nc2ccccc2o1` returned an IC50 in series [2] greater than 1000 nM.

In [2], `O=C1OC2(CN3CCC2CC3)CN1c1ccccc1` (stereo unspecified) returned a concentration for half-maximal inhibition (IC50) greater than 1000 nM.

In series [1], `O=C1O[C@]2(CN3CCC2CC3)CN1c1cc2ccccc2s1` gave a Ki of 75 nM.

Compound `Cc1ccsc1N1C[C@@]2(CN3CCC2CC3)OC1=O` came in with an IC50 in [2] greater than 1000 nM.

In the case of `O=C1O[C@]2(CN3CCC2CC3)CN1c1ccsc1`, the IC50 in series [2] is greater than 1000 nM.

On to `O=C1O[C@]2(CN3CCC2CC3)CN1c1ccc(Br)s1`, for which the inhibitory constant (Ki) in series [1] amounted to 4 nM.

The compound `O=C1O[C@]2(CN3CCC2CC3)CN1c1cccs1` displayed a Ki in series [1] of 80 nM.
